ChEMBL document CHEMBL5055627 (J Med Chem, 2021)
≈ marks a conversion by molar mass, not a printed value. Calls of active or inactive are those of the source. The rule behind the calls is not given here.

Key:
[1] = molecular target: T1, Proteasome Macropain subunit MB1 (Homo sapiens, UniProt P28074); assay: Inhibition of human 20S constitutive proteasome beta-5c subunit using Suc-LLVY-AMC as substrate measured over 1.5 to 2 hrs by plate reader assay
T1 sequence (P28074 whole entry): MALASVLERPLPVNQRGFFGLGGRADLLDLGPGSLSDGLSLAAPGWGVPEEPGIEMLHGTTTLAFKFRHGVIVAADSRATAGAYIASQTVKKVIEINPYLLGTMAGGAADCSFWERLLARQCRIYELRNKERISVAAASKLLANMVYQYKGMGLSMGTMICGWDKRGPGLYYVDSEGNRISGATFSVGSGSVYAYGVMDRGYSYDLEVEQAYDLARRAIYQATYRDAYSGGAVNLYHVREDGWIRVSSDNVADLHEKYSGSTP
How it was run: (§1)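 Human c-20S (from red blood cells; β5c 0.2 nM final) or i-20S (from PBMC; β5i 0.4 nM final), activated with 0.02% SDS. Buffer 20 mM HEPES, 0.5 mM EDTA, pH 7.5; 3-fold compound series from 100 μM.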

[2] = molecular target: T2, Proteasome subunit beta type-8 (Homo sapiens, UniProt P28062); assay: Inhibition of human 20S immunoproteasome beta-5i subunit using Suc-LLVY-AMC as substrate measured over 1.5 to 2 hrs by plate reader assay; how it was run: as §1
T2 sequence (P28062 whole entry): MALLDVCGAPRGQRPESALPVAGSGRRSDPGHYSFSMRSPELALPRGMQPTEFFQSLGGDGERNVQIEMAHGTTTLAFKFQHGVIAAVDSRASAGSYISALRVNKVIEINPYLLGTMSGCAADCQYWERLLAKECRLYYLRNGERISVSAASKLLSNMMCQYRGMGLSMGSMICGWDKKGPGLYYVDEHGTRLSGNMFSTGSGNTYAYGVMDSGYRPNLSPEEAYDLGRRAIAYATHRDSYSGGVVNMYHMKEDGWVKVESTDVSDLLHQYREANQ

[3] = molecular target: T3, 20S immunoproteasome beta-1i subunit (Homo sapiens, UniProt P28065); assay: Inhibition of human 20S immunoproteasome beta-1i subunit at 100 uM using Z-LLE-AMC as substrate measured over 1.5 to 2 hrs by plate reader assay relative to control; details: probe Z-LLE-AMC, time 1.5-2 hrs
T3 sequence (P28065 whole entry): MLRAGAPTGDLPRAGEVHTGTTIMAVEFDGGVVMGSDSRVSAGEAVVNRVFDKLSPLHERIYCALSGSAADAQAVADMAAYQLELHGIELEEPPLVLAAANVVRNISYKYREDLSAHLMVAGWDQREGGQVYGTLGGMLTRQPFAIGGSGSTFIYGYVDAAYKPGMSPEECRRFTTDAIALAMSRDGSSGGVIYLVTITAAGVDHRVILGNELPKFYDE
How it was run: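 Human c-20S β1c or i-20S β1i, activated with 0.02% SDS, with 50 μM Z-LLE-AMC in 20 mM HEPES, 0.5 mM EDTA, pH 7.5. AMC fluorescence (ex 360/em 460 nm) recorded over 1.5–2 h.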

[4] = molecular target: T4, 20S immunoproteasome beta-2i subunit (Homo sapiens, UniProt P40306); assay: Inhibition of human 20S immunoproteasome beta-2i subunit at 100 uM using Z-VLR-AMC as substrate measured over 1.5 to 2 hrs by plate reader assay relative to control; details: probe Z-VLR-AMC, time 1.5-2 hrs
T4 sequence (P40306 whole entry): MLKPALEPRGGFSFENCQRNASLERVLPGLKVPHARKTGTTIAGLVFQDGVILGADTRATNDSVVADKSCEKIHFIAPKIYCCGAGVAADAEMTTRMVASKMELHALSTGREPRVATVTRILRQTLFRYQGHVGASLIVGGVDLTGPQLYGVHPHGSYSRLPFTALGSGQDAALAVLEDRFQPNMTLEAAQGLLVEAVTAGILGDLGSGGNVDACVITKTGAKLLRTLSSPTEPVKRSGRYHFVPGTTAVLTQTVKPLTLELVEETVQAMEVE
How it was run: (§2)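 Human c-20S β2c or i-20S β2i, activated with 6 nM PA28α, with 50 μM Z-VLR-AMC in 20 mM HEPES, 0.5 mM EDTA, pH 7.5. Compounds in 3-fold series from 100 μM.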

[5] = molecular target: T5, Proteasome subunit beta type-10 (Homo sapiens, UniProt P40306); assay: Inhibition of human 20S immunoproteasome beta-2i subunit using Z-VLR-AMC as substrate measured over 1.5 to 2 hrs by plate reader assay; how it was run: as §2
T5 sequence (P40306 whole entry): T4 sequence (P40306 whole entry)

[6] = Permeability of compound by PAMPA; type: ADME
[7] = Kinetic solubility of compound in PBS at pH 6.8 incubated for 24 hrs by UPLC/MS analysis; type: physicochemical; details: read-out: Kinetic_solubility
[8] = Stability in human plasma assessed as parent compound remaining incubated for 2 hrs by UPLC/MS analysis; type: ADME, cell-free; details: read-out: Stability
HepG2 = assay: Cytotoxicity against human HepG2 cells assessed as cell viability at 30 uM incubated for 72 hrs relative to control; type: cell-based; details: hepg2, 72 h
How it was run: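 HepG2 cells exposed to 30 μM compound for 72 h, then viability assessed.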

[9] = Stability of human liver microsomes assessed as intrinsic clearance at 1 uM measured upto 30 mins in presence of NADPH generating system by LC/MS-MS analysis; type: ADME, Microsome; details: 0.5 h
How it was run: (§3)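 Compound at 1 μM with human or mouse liver microsomes (0.2 mg protein/mL) in phosphate buffer pH 7.4, started with NADPH-generating system; 1% organic solvent. Incubated at 37 °C for 0, 15 and 30 min in duplicate, quenched with acetonitrile plus internal standard, analysed by LC/MS-MS. CLint = first-order k divided by protein concentration.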

[10] = Stability of mouse liver microsomes assessed as intrinsic clearance at 1 uM measured upto 30 mins in presence of NADPH generating system by LC/MS-MS analysis; type: ADME, Microsome; details: 0.5 h; how it was run: as §3
[11] = system: Mycobacterium tuberculosis; assay: Inhibition of Mycobacterium tuberculosis 20S proteasome expressed in Escherichia coli BL21(DE3) at 10 to 30 nM using Suc-LLVY-AMC as substrate by plate reader assay; details: dose 10-30 nM, TDE = time-dependent effect
[12] = Inhibition of Mycobacterium tuberculosis 20S proteasome expressed in Escherichia coli BL21(DE3) using Suc-LLVY-AMC as substrate by plate reader assay
[13] = system: Mycobacterium tuberculosis; assay: Inhibition of Mycobacterium tuberculosis 20S proteasome expressed in Escherichia coli BL21(DE3) assessed as half life using Suc-LLVY-AMC as substrate by plate reader assay
[14] = system: Mycobacterium tuberculosis; assay: Inhibition of intracellular 20S proteasome activity in Mycobacterium tuberculosis MHD1441 expressing Pup-GFP assessed as Pup-GFP accumulation measured after 4 days by fluorescence assay; type: cell-based; details: dose 0.1-33 µM, time 4.0 day
How it was run: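 Mtb H37Rv carrying pSCK1 (produces Pup-GFP), adjusted to OD 0.05 in 7H9. Compounds at 33, 11, 3.7, 1.2, 0.4 and 0.1 μM final, incubated 4 d at 37 °C. OD580 and fluorescence (ex 495/em 510 nm) read; RFU normalised to OD, then expressed as fold of DMSO control; ≥3 independent experiments.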

[15] = system: Mycobacterium tuberculosis; assay: Bactericidal activity against Mycobacterium tuberculosis under nitrosative stress condition; type: functional, organism-based
How it was run: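 Non-replicating Mtb Erdman held in Sauton's medium with 0.5 mM NaNO₂ at pH 5.5 to generate NO; killing measured as reported previously.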

[16] = system: Mycobacterium tuberculosis; assay: Inhibition of intracellular 20S proteasome activity in Mycobacterium tuberculosis assessed as accumulation of pupylated protein incubated for 48 hrs; type: cell-based; details: dose 1-10 µM
How it was run: (§4)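 Mtb CDC1551 dop::MycoMarT7 expressing Pup-GGE (no depupylation) treated 48 h with compound at 1, 3 or 10 μM, or carfilzomib at 50 μM. Pupylated proteins detected by anti-Pup immunoblot, with anti-PrcB as loading control.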

[17] = system: Mycobacterium tuberculosis; assay: Inhibition of intracellular 20S proteasome activity in Mycobacterium tuberculosis assessed as accumulation of pupylated protein at 50 uM incubated for 48 hrs; type: cell-based; how it was run: as §4

SMILES	IC50 [1] [µM]	IC50 [2] [µM]	inhibition at 100 µM [3] [%]	inhibition at 100 µM [4] [%]	further results
O=C1CCc2cccc(c2)OCCCC[C@@H](C(=O)NCc2ccccc2F)NC(=O)[C@H](CCN2CCC[C@@H]2c2ccccc2)N1	86.2	47.3	–	–	–
O=C1CCc2cccc(c2)OCCCC[C@@H](C(=O)NCc2ccccc2F)NC(=O)[C@H](CC(=O)N2CCC[C@H]2C2CC2)N1	1.5	0.87	< 50	< 50	–
O=C1CCCCCCCCOC[C@@H](C(=O)NCc2cccc3ccccc23)NC(=O)[C@H](CC(=O)N2CCCC2)N1	> 100	> 100	< 50	< 50	–
CC(=O)N[C@H]1Cc2cccc(c2)Oc2ccc(cc2)C[C@@H](C(=O)NCc2ccccc2F)NC(=O)[C@H](CC(=O)N2CCC[C@@H]2c2ccccc2)NC1=O	> 100	> 100	< 50	< 50	–
O=C1CCc2cccc(c2)OCCCC[C@@H](C(=O)NCc2ccccc2F)NC(=O)[C@H](CC(=O)N2CCC[C@@H]2C2CC2)N1	0.073	0.069	< 50	< 50	IC50 [5]: 44.5 µM
CCN(CC)C(=O)C[C@H](NC(=O)CCc1ccccc1)C(=O)N[C@@H](Cc1ccc(F)cc1)C(=O)NCc1cccc2ccccc12	70	54.7	–	–	–
O=C(N[C@H]1Cc2cccc(c2)Oc2ccc(cc2)C[C@@H](C(=O)NCc2ccccc2F)NC(=O)[C@H](CC(=O)N2CCC[C@@H]2c2ccccc2)NC1=O)c1ccccc1	> 100	> 100	< 50	< 50	–
O=C1CCc2cccc(c2)Oc2ccc(cc2)C[C@@H](C(=O)NCc2ccccc2F)NC(=O)[C@H](CC(=O)N2CCCC2)N1	> 100	21.1	< 50	< 50	–
O=C1CCCCCCCCCC[C@@H](C(=O)NCc2cccc3ccccc23)NC(=O)[C@H](CC(=O)N2CCCC2)N1	> 100	> 100	< 50	< 50	–
O=C1CCCCCCCCC[C@@H](C(=O)NCc2cccc3ccccc23)NC(=O)[C@H](CC(=O)N2CCCC2)N1	> 100	> 100	< 50	< 50	–
O=C1CCc2cccc(c2)Oc2ccc(cc2)C[C@@H](C(=O)NCc2ccccc2F)NC(=O)[C@H](CC(=O)N2CCC[C@@H]2c2ccccc2)N1	> 100	> 100	< 50	< 50	permeability [6]: 22.7 ×10⁻⁶ cm/s; solubility kinetic at 24 h [7]: 1.4 µg/mL (≈ 2.11 µM); remaining at 2 h [8]: 94%; Activity (HepG2): 98%; CLH [9]: > 768 µL/min/mg; CLH [10]: > 768 µL/min/mg; inhibition [11]: Tde; Ki [12]: 0.0121 µM; T1/2 [13]: 16.5 min; inhibition [14]: Dose-dependent effect; Activity [15]: Dose-dependent effect; inhibition [16]: Dose-dependent effect
O=C1CCc2cccc(c2)OCCCC[C@@H](C(=O)NCc2ccccc2F)NC(=O)[C@H](CC(=O)N2CCC[C@@H]2c2ccccc2)N1	> 100	> 100	< 50	< 50	permeability [6]: 20.6 ×10⁻⁶ cm/s; solubility kinetic at 24 h [7]: 33 µg/mL (≈ 52.5 µM); remaining at 2 h [8]: 97%; Activity (HepG2): 102%; CLH [9]: > 768 µL/min/mg; CLH [10]: > 768 µL/min/mg; inhibition [14]: Dose-dependent effect
CC(C)C[C@H](NC(=O)[C@H](CCc1ccccc1)NC(=O)CN1CCOCC1)C(=O)N[C@@H](Cc1ccccc1)C(=O)N[C@@H](CC(C)C)C(=O)[C@@]1(C)CO1	–	–	–	–	inhibition [17]: Active
O=C1CCCCCCCCOC[C@@H](C(=O)NCc2ccccc2F)NC(=O)[C@H](CC(=O)N2CCC[C@@H]2c2ccccc2)N1	> 100	> 100	< 50	< 50	permeability [6]: 26 ×10⁻⁶ cm/s; remaining at 2 h [8]: 86%; Activity (HepG2): 91%; CLH [9]: > 768 µL/min/mg; CLH [10]: > 768 µL/min/mg; inhibition [14]: Dose-dependent effect
O=C1N[C@@H](CC(=O)N2CCCC2)C(=O)N[C@H](C(=O)NCc2cccc3ccccc23)CCCCCCCCCC1Cc1ccccc1 (stereo partly drawn)	–	> 100	< 50	< 50	–
